Bioassay records: PubChem, several laboratories
XBP1 UPR activ: activators of adaptive XBP1 UPR arm, primary screen, cell-based, CHO-XBP1 luciferase reporter, luminescence, uHTS. IRE1-XBP1 UPR activation; percent of tunicamycin response, DMSO as zero. activation, % at 20 µM. 0.33% of 330,000 active. AID 463104, 2010;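 active means versus positive control, 20 µM dose yields 30% or more activation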;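 further: 100% = tunicamycin at 10 µg/mL and 0% = DMSO only wells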
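assay system = CHO-XBP1 luciferase reporter cells | amount = 1000 cells/well | buffer or medium = F12 plus 10% FBS | compound dosing = single point, 20 µM final compound, 1% DMSO | incubation = 16-18 h cell attachment at 37 °C, then 6 h compound exposure | detection = Steady-Glo luminescence read | controls = tunicamycin 10 µg/mL and vehicle-only wells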
A1 inh: caspase 3/7 activation in MEF A1-2A-BIM cells, primary screen, A1 inhibitor project, cell-based, luminescence, HTS; Caspase-Glo 3/7 luminescence, 3 h; percent of clofoctol response, vehicle zero; caspase activation, % (test concentration not listed); 0.066% of 330,000 active;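 active means over half of replicate activation scores above 10%, or exactly half above 10 with the replicate mean above 10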
CHOP UPR activ: activators of apoptotic CHOP UPR arm, primary screen, cell-based, CHO-CHOP luciferase reporter, luminescence, uHTS | UPR activation; percent of tunicamycin response over DMSO baseline | activation, % at 10 µM | 0.34% of 330,000 active;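 active means at 10 µM dose, activation of 40% or more, normalized to positive control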;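 further: 100% = tunicamycin at 10 µg/mL and 0% = DMSO alone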
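Test system: CHO CHOP reporter cells. Input: 500 CHO-CHOP cells per well. Medium: F12 with 10% FBS. Technique: luciferase luminescence. Measure: percent activation relative to tunicamycin control. Dosing: 10 µM compound, 0.5% DMSO. Timing: 16-18 h cell attachment, then 6 h compound exposure, 37 °C.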
CHOP inhibitor: inhibitors of CHOP promoter induction, primary screen, cell-based, unfolded protein response, luciferase reporter; inhibition, % at 10 µM; AID 2732, 2010; CHO-K1 CHOP-promoter luciferase, tunicamycin-induced, 15-18 h; 3.8% of 220,000 active;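 active means compounds that reduced the stress-induced luciferase reporter signal by more than about 70% of percent inhibition, limit read from the data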;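 further: 0% = tunicamycin plus vehicle and 100% = wells without tunicamycin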
Numbers without * were called inactive; . = not tested or not shown. Shown is part of a subset that was picked to be rich in hits.

SMILES | XBP1 UPR activ | A1 inh | CHOP UPR activ | CHOP inhibitor
CCN=C1SC(CC(=O)Nc2sc3c(c2C#N)CCCC3)C(=O)N1CC (stereo not drawn) | 4 | 0 | 0 | 92*
CCOCCCNc1nc2c(C)cccn2c(=O)c1/C=C1\SC(=S)N(CC(C)C)C1=O | 2 | 1 | 1 | 33
CS(=O)(=O)c1nc(S(=O)(=O)c2ccc(Cl)cc2)c(N2CCC3(CC2)OCCO3)s1 | -3 | 2 | 0 | .
CCc1ccc(OCC(=O)Nc2ccc(S(=O)(=O)Nc3cc(C)on3)cc2)c(Br)c1 | 0 | 0 | -2 | .
Cc1ccc(NC(=O)CCn2cnc3ccccc3c2=O)c(C)c1 | 0 | 0 | 2 | 0
Cc1ccc(-c2n[nH]c(=S)n2/N=C/C=C\c2ccccc2[N+](=O)[O-])cc1 | -1 | 0 | 0 | 91*
COc1ccc(Cl)cc1NC(=O)Nc1cccc([N+](=O)[O-])c1C | 7 | 0 | 0 | 84*
COc1ccc2cc(C3CC(c4ccco4)=NN3C(=O)CCC(=O)O)c(Cl)nc2c1 (stereo not drawn) | -1 | 0 | -1 | -30
COc1ccc([N+](=O)[O-])cc1NC(=S)NC(NC(=O)C(c1ccccc1)c1ccccc1)C(Cl)(Cl)Cl (stereo not drawn) | 2 | 3 | 15 | 73*
O=C(Nc1ccc2c(c1)OCO2)C1COc2ccccc2O1 (stereo not drawn) | 4 | -2 | 4 | -4
Cc1cc(C)nc(N2CCCC(C(=O)NCCc3ccccc3F)C2)n1 (stereo not drawn) | 2 | 1 | 0 | 31
O=C(COC(=O)Cc1ccc(Cl)cc1Cl)Nc1ccc(OC(F)F)cc1 | 0 | -1 | 0 | 22
Fc1ccc(-n2c(Cc3ccccc3)nnc2SCc2nc(-c3cccs3)no2)cc1 | -3 | 0 | 0 | 75*
CN(C)CC(C)(C)CN=Cc1c(O)[nH]c2ccccc12 | -3 | -1 | -1 | 17
CCOC(=O)CNC(=O)Cc1ccc(Cl)cc1 | 0 | 0 | 3 | 16
Cc1ccc(N2CC(C(=O)OCC(=O)Nc3ccccc3C)CC2=O)cc1 (stereo not drawn) | -1 | 0 | 1 | .
O=C1C(Cc2ccccc2)Nc2ncnc(N3CCOCC3)c2N1Cc1ccc(Cl)cc1 (stereo not drawn) | 0 | 2 | 1 | .
CC(C)(C)NC(=O)CC1C[C@H](C(=O)N2CCOCC2)[C@@]2(C)c3[nH]c4ccccc4c3CCN2C1=O (stereo partly drawn) | 1 | 1 | 2 | .
Cc1[nH]c2ccccc2c1-c1nc(-c2ccc(Cl)cc2)nnc1-c1ccccc1 | 23 | 0 | 8 | 76*
Cc1c(C)n(CC(O)CNc2ccccc2)c2ccccc12 (stereo not drawn) | -4 | -1 | 0 | 90*
Cn1c(N)c(C(=O)COC(=O)COc2cc(Cl)c(Cl)cc2Cl)c(=O)n(C)c1=O | -3 | 1 | 0 | .
O=C(CNS(=O)(=O)c1ccc(Br)s1)NC1CCCc2ccccc21 (stereo not drawn) | 1 | 0 | -2 | 22
Cc1ccc(-c2nc(N/N=C/c3ccncc3)c3ccccc3n2)cc1 | -1 | 0 | -1 | 81*
CCOc1ccccc1-c1nc(-c2cc3ccc(C)cc3[nH]c2=O)no1 | 6 | 1 | -1 | 72*
Cc1c(NC(=S)NC(=O)c2sc3ccccc3c2Cl)cccc1C(=O)O | -5 | -3 | -3 | -4
SMILES | XBP1 UPR activ | A1 inh | CHOP UPR activ | CHOP inhibitor
O=C(NC1CCc2ccccc21)c1cc(COc2ccc(F)cc2F)on1 (stereo not drawn) | -3 | 0 | -2 | 9
CC(C)(C)C1=CC=C(C(C)(C)C)C(=O)C1=O | 3 | 6.4* | 49* | -105
CCCCSc1nnc(CNC(=O)C23CC4CC(CC(C4)C2)C3)n1Cc1ccccc1 | 2 | 0 | -1 | 85*
CCOC(=O)Cc1csc(NC(=O)NC2(C(F)(F)F)Oc3ccccc3O2)n1 | 11 | 0 | 2 | 92*
CC(=O)c1c(C)oc2ccc(NS(=O)(=O)c3ccc(C)cc3)cc12 | 2 | 0 | 0 | .
Cc1ccc(C)c(NC(=S)NC(NC(=O)Cc2cccc3ccccc23)C(Cl)(Cl)Cl)c1 (stereo not drawn) | 47* | 12* | 52* | 79*
Cc1ccc(NC(=O)Cn2c(=O)oc3cc(S(=O)(=O)N4CCC(C)CC4)ccc32)cc1C | -4 | 0 | 1 | 74*
CNC(=S)N(CCc1ccccc1)Cc1cc2cc(OC)c(OC)cc2[nH]c1=O | 0 | -1 | 0 | 20
Cc1cc(/C=C(\C#N)C(=O)O)c(C)n1CCC(C)C | -2 | 0 | 1 | 3
Cc1cc(-c2csc(N)n2)c(C)n1CCc1ccccc1 | -2 | 0 | -6 | 81*
O=S(=O)(Nc1cc(Sc2cccc3cccnc23)c(O)c2ccccc12)c1ccccc1 | . | . | . | 101*
O=C(NCc1ccc2[nH]c3c(c2c1)CCCC3)c1ccc(S(=O)(=O)N2CCCC2)cc1 | -1 | -1 | -1 | 77*
COc1ccc(CCNC(=O)Cn2nnc(-c3cccs3)n2)cc1OC | -5 | 0 | -1 | 10
O=C1c2ccccc2C(Nc2ccc(Cl)cn2)N1Cc1ccccc1 (stereo not drawn) | -2 | 1 | 0 | 80*
CCN=c1scc(-c2ccc(F)cc2)n1/N=C/c1ccccn1 | 10 | -1 | 3 | 5
CC1=C(C#N)c2nc(N)c(C#N)c(C)c2/C1=C\c1ccc(C)cc1 | -6 | -1 | -11 | 98*
CCc1c(O)nc(SCC(=O)Nc2ccc(OC)cc2)n(C2CCCCC2)c1=O | -1 | 1 | -1 | 77*
Cc1ccc(NC(=O)COC(=O)c2ccccc2Nc2ccccc2)cc1 | -1 | 0 | 0 | 77*
O=C(NC(NC(=O)c1ccccc1)c1ccccc1)c1ccccc1 | -2 | 0 | 0 | 80*
Nc1cc([N+](=O)[O-])cc2oc(-c3ccccc3)cc12 | 10 | -1 | 6 | .
O=C1CC(O)(C(F)(F)F)Oc2c1ccc1ccccc21 (stereo not drawn) | 2 | -3 | 0 | 89*
CCc1c(C)sc(NC(=O)c2cc(-c3ccc(OC)c(OC)c3)on2)c1C#N | -2 | 0 | -2 | 83*
CCOc1cc(-c2nc(-c3ccc(C)nc3OCC)no2)cc(OCC)c1OCC | 1 | 0 | -1 | 4
COc1ccc(Oc2nc3ccccc3nc2C(F)(F)F)cc1 | -1 | 1 | 1 | 70*
C[n+]1c2n(c3ccccc31)N=C(c1cc(C(C)(C)C)c(O)c(C(C)(C)C)c1)CS2 | 4 | 0 | 7 | 73*
COc1ccc(NC(=O)NC23CC4(C)CC(C)(CC(C)(C4)C2)C3)cc1 | 3 | 1 | -1 | 70*
CCCCSc1c(C)c2cc3c(cc2[nH]c1=O)OCO3 | -1 | 1 | 1 | 37
Cc1ccc(S(=O)(=O)c2c(C)nn(C(C)(C)C)c2OC(=O)C2CCCC2)cc1 | -1 | 0 | 0 | 77*
O=C(O)[C@@H]1Cc2c([nH]c3ccccc23)C2CCC(=O)N21 (stereo partly drawn) | -3 | 0 | 0 | .
Cc1ccc2c(c1)sc(=NC(=O)c1cccs1)n2C | -10 | -8 | -6 | 68
